According to ChEMBL document CHEMBL5329211, “Selective isoxazolopyrimidine PAT1 (SLC26A6) inhibitors for therapy of intestinal disorders” (RSC Med Chem, 2023):
The source made the active and inactive calls. The rule behind the calls is not given here.

What follows are molecules tested on Mus musculus (assay: In vivo inhibition of PAT1 in intestinal closed-loop CD-1 mouse model assessed as reduction in loop weight/length ratio in ileum measured for 30 mins).
Assay type: functional
Outline: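 Mice (wild-type CD1 or homozygous F508del CF, 10-16 wk, both sexes) fasted 24 h with free access to 5% dextrose water. Under isoflurane at 36-38 °C, 2-3 ileal loops (2-3 cm) were tied off and injected with 100 µL PBS pH 7.4 containing 30 µM inhibitor, 10 µM tenapanor or 0.1% DMSO vehicle. Loops removed at 0 or 30 min in separate mice; length and weight measured for fluid absorption. One-way ANOVA with Newman-Keuls.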

SMILES | inhibition
CN1Cc2c(Cl)cc(Cl)cc2[C@H](c2cccc(S(=O)(=O)NCCOCCOCCNC(=O)NCCCCNC(=O)NCCOCCOCCNS(=O)(=O)c3cccc([C@@H]4CN(C)Cc5c(Cl)cc(Cl)cc54)c3)c2)C1 | Active

Each molecule was assayed against Solute carrier family 26 member 6 (Mus musculus) (UniProt Q8CIW6) (assay: Inhibition of SLC26A6 (unknown origin) expressed in rat FRT cells coexpressing YFP halide-sensing protein assessed as iodide-chloride exchange incubated for 2 sec by fluorescence quenching analysis).
Chain of Solute carrier family 26 member 6 (Mus musculus) (Q8CIW6 whole entry, looked up): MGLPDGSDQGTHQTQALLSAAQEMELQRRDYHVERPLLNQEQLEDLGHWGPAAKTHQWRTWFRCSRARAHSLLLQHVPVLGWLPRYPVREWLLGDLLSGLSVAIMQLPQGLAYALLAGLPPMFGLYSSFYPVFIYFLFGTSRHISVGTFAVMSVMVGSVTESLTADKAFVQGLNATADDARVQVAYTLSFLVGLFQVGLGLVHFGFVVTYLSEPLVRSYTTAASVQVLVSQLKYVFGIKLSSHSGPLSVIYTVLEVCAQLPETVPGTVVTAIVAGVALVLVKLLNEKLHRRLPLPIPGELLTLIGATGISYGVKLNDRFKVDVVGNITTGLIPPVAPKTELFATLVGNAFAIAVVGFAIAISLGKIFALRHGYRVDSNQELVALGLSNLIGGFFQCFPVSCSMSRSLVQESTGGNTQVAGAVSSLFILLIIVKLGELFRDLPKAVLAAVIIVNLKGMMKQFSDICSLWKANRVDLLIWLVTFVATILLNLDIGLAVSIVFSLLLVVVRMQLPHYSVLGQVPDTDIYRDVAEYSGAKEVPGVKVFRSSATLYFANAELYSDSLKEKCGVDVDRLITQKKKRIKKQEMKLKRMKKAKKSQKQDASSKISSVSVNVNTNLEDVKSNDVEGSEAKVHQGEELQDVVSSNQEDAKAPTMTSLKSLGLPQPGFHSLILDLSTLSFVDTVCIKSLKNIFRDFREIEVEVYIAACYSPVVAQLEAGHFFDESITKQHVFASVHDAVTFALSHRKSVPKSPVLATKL

SMILES | IC50 [nM]
CCOC(=O)c1nc(NCCc2ccccc2Cl)c2c(CC)noc2n1 | 5200
CCOC(=O)c1nc(NCc2cc(Br)ccc2OC)c2c(CC)noc2n1 | 2500
CCOC(=O)c1nc(NCCc2ccc(Cl)cc2)c2c(CC)noc2n1 | 5200
CCOC(=O)c1nc(NCc2cc(OC)ccc2OC)c2c(CC)noc2n1 | 3700
CCOC(=O)c1nc(NCc2ccc(SC)cc2)c2c(C)noc2n1 | 2600
CCOC(=O)c1nc(NCCC(C)C)c2c(C)noc2n1 | 2300
CCOC(=O)c1nc(NCC(C)OC)c2c(-c3ccc(F)cc3)noc2n1 (stereo not drawn) | 5100
CCOC(=O)c1nc(NCc2ccc(OCC)cc2)c2c(C)noc2n1 | 2000
CCOC(=O)c1nc(NCCc2ccco2)c2c(CC)noc2n1 | 1400
CCOC(=O)c1nc(NCCc2ccccc2)c2c(CC)noc2n1 | 3200
CCOC(=O)c1nc(Nc2cccc(C)c2C)c2c(C)noc2n1 | 1200
CCOC(=O)c1nc(NCc2ccc(F)cc2)c2c(C)noc2n1 | 2300
CCOC(=O)c1nc(NCc2cc(C)ccc2C)c2c(C)noc2n1 | 1500
CCOC(=O)c1nc(NCCc2cccs2)c2c(CC)noc2n1 | 1600
CCOC(=O)c1nc(N2CCN(c3cccc(Cl)c3)CC2)c2c(C)noc2n1 | 2600
CCOC(=O)c1nc(NCc2ccccc2)c2c(CC)noc2n1 | 4300
CCOC(=O)c1nc(NCc2ccc(Cl)cc2)c2c(CC)noc2n1 | 3400

Other lines, results leading:

IC50 [nM] | SMILES
1800 | CCOC(=O)c1nc(NCCc2ccsc2)c2c(C)noc2n1
3400 | CCOC(=O)c1nc(NCc2cccnc2)c2c(-c3ccc(F)cc3)noc2n1
1100 | CCOC(=O)c1nc(NCc2cccc(Br)c2)c2c(C)noc2n1
5700 | CCCOc1ccc(CNc2nc(C(=O)OCC)nc3onc(C)c23)cc1
1900 | CCOC(=O)c1nc(NCc2ccccc2OC)c2c(CC)noc2n1
1100 | CCOC(=O)c1nc(NCc2ccccc2Cl)c2c(C)noc2n1
1100 | CCOC(=O)c1nc(NCc2cccc(C)c2)c2c(C)noc2n1
6500 | CCOC(=O)c1nc(NCc2ccc(OC(C)C)cc2)c2c(C)noc2n1
4400 | CCOC(=O)c1nc(NCc2cccc(OC)c2)c2c(C)noc2n1
3800 | CCOC(=O)c1nc(NCc2ccc(C)cc2)c2c(CC)noc2n1
1100 | CCOC(=O)c1nc(NCc2ccccc2F)c2c(C)noc2n1
2200 | CCOC(=O)c1nc(NCc2cccc(F)c2)c2c(C)noc2n1
5200 | CCOC(=O)c1nc(NCc2ccccc2F)c2c(CC)noc2n1
1800 | CCOC(=O)c1nc(NCc2ccccc2)c2c(C)noc2n1
3200 | CCOC(=O)c1nc(NCc2ccc(F)cc2)c2c(CC)noc2n1
2400 | CCOC(=O)c1nc(NCCc2ccco2)c2c(C)noc2n1
3700 | CCOC(=O)c1nc(Nc2ccccc2C)c2c(C)noc2n1
17200 | CCOC(=O)c1nc(NCc2ccccc2OC)c2c(C)noc2n1

What follows are molecules tested against Solute carrier family 26 member 6 (Mus musculus) (UniProt Q8CIW6) (assay: Inhibition of SLC26A6 (unknown origin) expressed in rat FRT cells coexpressing YFP halide-sensing protein assessed as iodide-chloride exchange at 25 uM incubated for 2 sec by fluorescence quenching analysis relative to control).

inhibition [%] | SMILES
< 25 | CCOC(=O)c1nc(NCc2ccccc2OCC)c2c(C)noc2n1
< 25 | CCOC(=O)c1nc(NCc2cccc(Br)c2)c2c(-c3ccc(F)cc3)noc2n1
